Source: PubChem BioAssay
A selection: hits, their analogues and other compounds. The true share with any hit is near 2.4%.
CSN inh = blocks human CSN-mediated cullin deneddylation; Purified CSN, SCF-Nedd8-OG deneddylation, fluorescence polarization; 360,000 compounds, 0.38% hits; inhibition, % at 12.5 µM; AID 651999;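 active means pattern-corrected inhibition above about 35%, with an unprinted fluorescence ratio check between 0.5 and 1.5, limit read from the data, passing the limit was not always enough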
Target sequence (Q92905 whole entry, looked up, one chain of several): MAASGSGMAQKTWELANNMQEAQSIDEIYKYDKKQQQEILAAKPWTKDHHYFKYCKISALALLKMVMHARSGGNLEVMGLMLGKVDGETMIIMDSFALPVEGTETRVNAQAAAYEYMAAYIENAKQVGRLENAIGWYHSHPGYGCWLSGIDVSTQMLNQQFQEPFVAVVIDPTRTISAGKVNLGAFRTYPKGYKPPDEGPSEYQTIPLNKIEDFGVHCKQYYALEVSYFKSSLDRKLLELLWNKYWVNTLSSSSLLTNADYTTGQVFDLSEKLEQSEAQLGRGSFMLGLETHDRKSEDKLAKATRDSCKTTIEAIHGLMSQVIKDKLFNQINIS
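Schedule: reaction 90 min, room temperature / Assay system: HEK293T-derived human Csn5 enzyme / Input: Csn5 at 0.24 nM final / Measure: inhibition of Csn5 cleavage, % / Control set: substrate-only high control, full reaction low control / Technique: fluorescence polarization of the substrate / Buffer or medium: Tris/NaCl/DTT buffer, pH 7.5 / Reagent: SCFSkp2-Nedd8OG substrate at 10 nM final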
HNF4A DNA FP = change in binding of human HNF4 alpha to DNA. P41235. HNF4a-FITC DNA binding, fluorescence polarization, 1 h. activity change, % at 10 µM. 360,000 compounds, 0.3% hits; in the data active means activity change above about 30%, passing the limit was not always enough
TPT1 inhibitor = inhibitors of Candida albicans tRNA 2'-phosphotransferase TPT1; recombinant caTPT1, FP RNA substrate dephosphorylation; AID 1962; 300,000 compounds, 0.81% hits; inhibition, % at 5 µM;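 active means inhibition above the mean of all tested compounds plus 3 SD, set per screening campaign, cut at about 24% in these data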
Neddylation inh = inhibitors of human cullin neddylation | inhibition, % at 25 µM | TR-FRET cullin neddylation, biochemical | P61081+Q13564 | 360,000 compounds, 0.58% hits; in the data active means inhibition above about 36%
Rin1 Abl inh = inhibitors of human Rin1-Abl protein interaction. AID 588664. 360,000 compounds, 0.4% hits. TR-FRET Rin1/Abl binding, biochemical. inhibition, % at 7.35 µM; in the data active means inhibition above about 5%, passing the limit was not always enough
Rpn11 inh = blocks the human proteasome subunit Rpn11 | inhibition, % at 20 µM | human 26S proteasome, Ub4-pepOG fluorescence polarization; 20S core pre-blocked with epoxomicin | 360,000 compounds, 0.59% hits;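 active means inhibition at 20 µM, scaled to each plate's controls, above about 33%, limit read from the data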
Target sequence (O00487 whole entry, looked up): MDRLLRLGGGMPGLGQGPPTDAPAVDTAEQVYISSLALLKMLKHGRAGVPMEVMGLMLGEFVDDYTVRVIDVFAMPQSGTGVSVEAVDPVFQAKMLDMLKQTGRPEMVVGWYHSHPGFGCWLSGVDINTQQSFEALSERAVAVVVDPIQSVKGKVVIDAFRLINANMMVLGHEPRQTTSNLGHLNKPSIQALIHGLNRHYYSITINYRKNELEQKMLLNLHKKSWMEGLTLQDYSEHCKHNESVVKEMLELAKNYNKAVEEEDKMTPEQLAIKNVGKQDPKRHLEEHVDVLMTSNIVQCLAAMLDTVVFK
Neddyl conf = cullin neddylation inhibition, confirmation; shares compounds with Neddylation inh; TR-FRET cullin neddylation biochemical assay; calls only at 25 µM; 1,800 compounds, 13% hits; AID 652217; in the data active means inhibition above about 40%;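 further: neddylation substrate is the cullin 1 ring ligase complex with SKP2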
A number is an active result; – = inactive; · = no result shown; + = active, no number.

SMILES | CSN inh | HNF4A DNA FP | TPT1 inhibitor | Neddylation inh | Rin1 Abl inh | Rpn11 inh | Neddyl conf
CCN(CC)CCN(Cc1cc2cc3c(cc2[nH]c1=O)OCCO3)C(=S)NCCCOC | – | – | – | 46 | – | – | ·
Oc1cccc(/C=N/NC(=S)Nc2cccnc2)c1O | – | – | – | – | – | – | ·
O=C(COc1ccc2c3c(c(=O)oc2c1)CCCC3)NCCCN1CCOCC1 | – | – | – | 41.1 | – | – | –
Cn1c(=O)c2cc(NC(=O)NCc3ccc(Cl)cc3Cl)ccc2n1Cc1ccc(F)cc1 | – | – | · | · | – | – | ·
CCOc1ccccc1-c1c2cc(O)c(=O)cc-2oc2cc(O)c(O)cc12 | – | – | · | – | 54.2 | – | ·
COCCn1nnnc1C(C(C)C)N(Cc1cccnc1)Cc1cc2cc(OC)ccc2[nH]c1=O (stereo not drawn) | – | – | – | 39.8 | – | – | –
Cc1oc(-c2cccc(F)c2)nc1CN1CCCCC1CCn1cccn1 (stereo not drawn) | – | – | – | – | – | – | ·
O=C(NC(=S)NNC(=O)[C@H]1C[C@@H]1c1ccccc1)c1ccc(F)cc1 | – | – | – | – | – | – | ·
COc1ccc(NC(=O)C2CC(c3ccccc3O)=NO2)cc1OC (stereo not drawn) | – | – | – | – | – | – | ·
CCC1=NN2C(=N)/C(=C/c3c(C)nn(-c4ccccc4)c3Cl)C(=O)N=C2S1 | – | – | – | – | – | – | ·
O=[N+]([O-])c1ccc(OCc2n[nH]c(=S)n2-c2ccccc2)cc1 | – | – | – | – | – | – | ·
O=C(COC(=O)C1CCN(S(=O)(=O)c2ccccc2)CC1)NC(=O)c1ccc(OC(F)F)cc1 | – | – | – | – | – | – | ·
CCOc1ccc(S(=O)(=O)N2CCN=C2c2ccccc2)cc1 | – | – | – | – | – | – | ·
CCOC(=O)CSC1=C(C#N)C(=O)NC2(CCCCC2)S1 | – | – | – | – | – | – | ·
O=C1Nc2ccccc2Nc2ccccc21 | – | – | – | – | – | – | ·
O=c1ccc(/C=C/c2ccccc2)nn1Cc1ccccc1 | – | – | – | 49.3 | – | – | –
COCc1c(C(=O)N/N=C(/C)c2cccs2)nnn1-c1nonc1N | – | – | – | 43.8 | – | – | –
CCCCC1=CC2=CC(=O)C(C)(OC(=O)CC)C(=O)C2=CN1CCc1ccccn1 (stereo not drawn) | – | – | – | 38.0 | – | – | –
CCN(CC)c1ccc(/C=N/NC(=O)CNC(=O)c2ccc3c(c2)OCCO3)cc1 | – | – | – | · | – | – | ·
COc1ccc2oc(C(=O)CCC(=O)O)c(N)c2c1 | – | – | – | 48 | – | – | –
N#CCc1ccc(Oc2ncccn2)cc1 | – | – | – | – | – | – | ·
O=C(Cn1cc(F)c(=O)[nH]c1=O)c1ccco1 | – | – | · | – | – | – | ·
COC(=O)N[C@@H]1C[C@H]2[C@@H]3CC[C@H]4C[C@@H](OC)CC[C@]4(C)[C@H]3CC[C@@]12C | – | – | · | – | – | – | ·
CC(=O)NC(c1ccc(C)cc1)c1cc([N+](=O)[O-])c2cccnc2c1O (stereo not drawn) | – | – | – | – | – | – | ·
O=C(Cc1ccc(Cl)cc1)Nc1ccc2c(c1)C(=O)NC2=O | – | – | – | 51 | – | – | ·
SMILES | CSN inh | HNF4A DNA FP | TPT1 inhibitor | Neddylation inh | Rin1 Abl inh | Rpn11 inh | Neddyl conf
COc1ccc(CSCC(=O)N/N=C/c2ccccc2O)cc1 | – | – | – | 39 | – | – | –
CCc1ccccc1N(CC(=O)NC(C)C)C(=O)CCC(=O)Nc1nccs1 | – | – | – | – | – | – | ·
O=C(CCN1C(=O)NC2(CCCC2)C1=O)Nc1ccc(Sc2ccc(Br)cc2)cc1 | – | – | · | – | – | – | ·
CCc1ccc(-c2csc(NC(=O)C3CC(=O)N(c4ccc5c(c4)OCCO5)C3)n2)cc1 (stereo not drawn) | – | – | – | 53 | – | – | –
COc1ccc(O)c(/C=N/NC(=O)CN2CCS(=O)(=O)CC2)c1 | – | – | – | 40 | – | – | –
COc1ccccc1C#Cc1cnc2c(c1)C(=O)N([C@H](C)CO)C[C@H](C)[C@@H](CN(C)S(=O)(=O)c1cn(C)cn1)O2 | – | – | · | – | – | – | ·
N#C/C(=C\c1coc2ccccc2c1=O)C(N)=S | – | – | – | – | – | 43.7 | ·
Cn1c2ccccc2c2c(C(=O)N3CCN(C(=O)c4ccco4)CC3)cn(C3CCCCC3)c(=O)c21 | – | – | – | 45 | – | – | –
COc1cc2c(cc1OC)CN(C(=O)C1CCCN1S(=O)(=O)c1ccc(F)cc1)CC2 (stereo not drawn) | – | – | – | – | – | – | ·
CCCOc1ccc(-c2c(C(=O)N/N=C(\C)c3ccco3)nnn2-c2nonc2N)cc1 | – | – | – | 40.1 | – | – | –
CC(=O)Nc1ccc(S(=O)(=O)N2CCN(c3cc(C)nc4ccccc34)CC2)cc1 | – | – | – | – | – | – | ·
CCOc1ccc(N2C(=O)CC(NCC#N)C2=O)cc1 (stereo not drawn) | – | – | – | – | – | – | ·
CCOCCCn1c(=NC(=O)c2cccnc2)c(C(=O)OCC)cc2c(=O)n3ccccc3nc21 | – | – | – | · | – | – | +
CN(C)CCCN(C(=O)/C=C/c1cccs1)c1nc2ccc(F)cc2s1 | – | – | – | – | – | – | ·
O=c1cc2oc3cc(O)c(O)cc3c(-c3ccccc3O)c-2cc1O | – | – | · | – | 67.2 | – | ·
Nc1c(C(=O)Nc2ccccc2)c2nc3ccccc3nc2n1CCCN1CCOCC1 | – | – | – | 57 | – | – | +
COC(=O)c1ccc(C(=O)OC)c(NC(=S)N2CCC(C)CC2)c1 | – | – | – | · | – | – | ·
COc1cc(N2N=C(c3ccccc3)CC2c2ccccc2)c(C=O)cc1C=O (stereo not drawn) | – | – | – | – | – | – | ·
CN(Cc1ccccc1)S(=O)(=O)c1ccc(Cl)nc1 | 39.6 | – | – | – | – | – | ·
O=C(CCCC(=O)c1ccccc1)Nc1ccc(O)cc1 | – | – | – | – | – | – | ·
Cc1ccn2cc(C(=O)Nc3ccc4c(c3)OCCO4)nc2c1 | – | – | – | – | – | – | ·
NNC(=O)c1oc2nc(-c3ccc(Cl)cc3)cc(-c3ccccc3)c2c1N | – | – | · | 43 | – | – | –
O=C(Nc1cccc(F)c1)c1cccnc1NCCc1ccccc1 | – | – | – | 44 | – | – | –
